Reference: ChEMBL document CHEMBL2010712, “Design and synthesis of orally available MEK inhibitors with potent in vivo antitumor efficacy” (Bioorg Med Chem Lett, 2012)
pEC50, pIC50: −log10 of the molar value. The source made the active and inactive calls. No cut-off for these calls is given here.

Assays:
[1] = Volume of distribution at steady state in rat at 1 mg/kg, iv and 5 mg/kg, po; type: ADME, organism-based; settings: in vivo, read-out: Vdss
[2] = system: A-375; test: Cytotoxicity against human A375 cells after 72 hrs by MTS assay; settings: A-375, 72 h
[3] = target: RAC-gamma serine/threonine-protein kinase (Homo sapiens) (UniProt Q9Y243); test: Inhibition of AKT3 at 10 uM
[4] = target: Proto-oncogene tyrosine-protein kinase Src (Homo sapiens) (UniProt P12931); test: Inhibition of cSRC at 10 uM
[5] = Inhibition of cytochrome P450 at 10 uM; type: ADME
[6] = target: Mitogen-activated protein kinase 14 (Homo sapiens) (UniProt Q16539); test: Inhibition of p38alpha at 10 uM
[7] = target: T1, Dual specificity mitogen-activated protein kinase kinase 1 (Homo sapiens, UniProt Q02750); test: Inhibition of MEK1-mediated Erk1/2 phosphorylation in human HT-29 cells at 30 mg/kg measured after 4 hrs by in vivo pharmacodynamic model; type: organism-based; parameters: dose 30 mg/kg
Procedure, shortened: (§1)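 In vivo pharmacodynamic study: p-ERK1/2 suppression measured 4 h after dosing across a dose response and related to compound plasma concentration.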

[8] = Half life in rat liver microsomes; type: ADME, Microsome
[9] = target: Insulin receptor (Homo sapiens) (UniProt P06213); test: Inhibition of IR at 10 uM
[10] = Clearance in rat at 1 mg/kg, iv and 5 mg/kg, po; type: ADME, organism-based; settings: in vivo
[11] = system: COLO 205; test: Cytotoxicity against human COLO205 cells after 72 hrs by MTS assay; settings: COLO 205, 72 h
[12] = target: Glycogen synthase kinase-3 beta (Homo sapiens) (UniProt P49841); test: Inhibition of GSK3beta at 10 uM
Sequence of Glycogen synthase kinase-3 beta (Homo sapiens) (P49841 whole entry, looked up): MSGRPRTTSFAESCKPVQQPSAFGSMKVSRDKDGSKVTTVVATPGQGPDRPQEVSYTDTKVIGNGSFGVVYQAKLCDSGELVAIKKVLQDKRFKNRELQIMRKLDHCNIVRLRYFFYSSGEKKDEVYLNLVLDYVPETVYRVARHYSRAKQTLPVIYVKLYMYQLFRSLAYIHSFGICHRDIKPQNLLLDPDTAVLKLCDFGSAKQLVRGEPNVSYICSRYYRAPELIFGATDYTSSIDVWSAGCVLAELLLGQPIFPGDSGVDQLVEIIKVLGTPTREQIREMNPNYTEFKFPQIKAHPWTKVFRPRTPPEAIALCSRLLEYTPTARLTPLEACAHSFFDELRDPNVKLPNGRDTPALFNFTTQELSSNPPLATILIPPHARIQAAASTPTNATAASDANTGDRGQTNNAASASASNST

[13] = target: Platelet-derived growth factor receptor beta (Homo sapiens) (UniProt P09619); test: Inhibition of PDGFRbeta at 10 uM
[14] = Half life in human liver microsomes; type: ADME, Microsome
[15] = system: Rattus norvegicus; test: Dose normalized AUC in rat at 1 mg/kg, iv and 5 mg/kg, po; type: ADME, organism-based; settings: in vivo
[16] = target: Epidermal growth factor receptor (Homo sapiens) (UniProt P00533); test: Inhibition of EGFR at 10 uM
Sequence of Epidermal growth factor receptor (Homo sapiens) (P00533 whole entry): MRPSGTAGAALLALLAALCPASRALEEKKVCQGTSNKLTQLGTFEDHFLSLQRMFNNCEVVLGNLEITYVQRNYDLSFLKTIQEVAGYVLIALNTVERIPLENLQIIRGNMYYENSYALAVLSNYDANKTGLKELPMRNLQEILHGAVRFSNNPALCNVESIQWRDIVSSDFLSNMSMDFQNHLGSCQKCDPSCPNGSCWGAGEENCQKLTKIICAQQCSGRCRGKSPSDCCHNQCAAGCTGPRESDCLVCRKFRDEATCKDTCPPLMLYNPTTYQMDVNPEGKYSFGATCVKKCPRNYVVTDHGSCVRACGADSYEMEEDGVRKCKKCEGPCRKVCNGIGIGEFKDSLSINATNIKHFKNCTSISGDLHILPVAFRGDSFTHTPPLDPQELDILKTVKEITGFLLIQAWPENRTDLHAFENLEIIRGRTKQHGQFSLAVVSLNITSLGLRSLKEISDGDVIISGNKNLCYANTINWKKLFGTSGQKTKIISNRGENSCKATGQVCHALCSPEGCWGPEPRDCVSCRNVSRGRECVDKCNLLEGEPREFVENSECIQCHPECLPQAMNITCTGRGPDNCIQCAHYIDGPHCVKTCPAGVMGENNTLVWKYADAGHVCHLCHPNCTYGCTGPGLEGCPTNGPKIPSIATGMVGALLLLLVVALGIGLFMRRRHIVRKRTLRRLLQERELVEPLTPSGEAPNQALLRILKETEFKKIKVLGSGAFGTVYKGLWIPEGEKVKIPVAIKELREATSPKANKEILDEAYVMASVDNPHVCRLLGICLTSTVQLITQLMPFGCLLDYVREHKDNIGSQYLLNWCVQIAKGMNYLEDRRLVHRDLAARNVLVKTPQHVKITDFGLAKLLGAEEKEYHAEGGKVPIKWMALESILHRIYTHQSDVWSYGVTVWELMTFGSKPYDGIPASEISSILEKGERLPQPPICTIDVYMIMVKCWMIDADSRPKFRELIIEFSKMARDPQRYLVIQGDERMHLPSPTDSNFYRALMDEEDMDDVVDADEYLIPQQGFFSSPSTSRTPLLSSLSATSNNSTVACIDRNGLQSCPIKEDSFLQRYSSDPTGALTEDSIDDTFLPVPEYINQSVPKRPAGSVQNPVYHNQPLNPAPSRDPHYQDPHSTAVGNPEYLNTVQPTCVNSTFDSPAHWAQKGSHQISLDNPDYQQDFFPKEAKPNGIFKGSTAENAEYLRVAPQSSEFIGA

[17] = target: Tyrosine-protein kinase SYK (Homo sapiens) (UniProt P43405); test: Inhibition of Syk at 10 uM
[18] = target: RAF proto-oncogene serine/threonine-protein kinase (Homo sapiens) (UniProt P04049); test: Inhibition of c-RAF at 10 uM
Sequence of RAF proto-oncogene serine/threonine-protein kinase (Homo sapiens) (P04049 whole entry): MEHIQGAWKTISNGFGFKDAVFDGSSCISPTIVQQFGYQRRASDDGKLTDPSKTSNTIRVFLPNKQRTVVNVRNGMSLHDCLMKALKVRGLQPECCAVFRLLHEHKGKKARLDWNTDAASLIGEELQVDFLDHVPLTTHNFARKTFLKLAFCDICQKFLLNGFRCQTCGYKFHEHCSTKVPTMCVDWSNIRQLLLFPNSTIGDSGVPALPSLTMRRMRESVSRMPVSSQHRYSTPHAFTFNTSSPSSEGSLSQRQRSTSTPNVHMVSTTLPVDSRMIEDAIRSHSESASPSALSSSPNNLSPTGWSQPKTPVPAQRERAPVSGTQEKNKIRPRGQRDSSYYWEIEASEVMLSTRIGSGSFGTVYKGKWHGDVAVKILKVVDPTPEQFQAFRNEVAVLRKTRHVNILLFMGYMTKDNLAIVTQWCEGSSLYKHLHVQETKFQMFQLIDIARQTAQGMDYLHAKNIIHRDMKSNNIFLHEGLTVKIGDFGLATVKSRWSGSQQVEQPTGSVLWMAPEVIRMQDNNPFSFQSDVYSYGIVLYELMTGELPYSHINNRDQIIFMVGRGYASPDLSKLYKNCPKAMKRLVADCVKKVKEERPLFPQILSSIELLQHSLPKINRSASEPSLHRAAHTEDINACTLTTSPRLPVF

[19] = target: Angiopoietin-1 receptor (Homo sapiens) (UniProt Q02763); test: Inhibition of Tie2 at 10 uM
[20] = target: Calcium/calmodulin-dependent protein kinase type 1D (Homo sapiens) (UniProt Q8IU85); test: Inhibition of CAMK1delta at 10 uM
[21] = target: Cyclin-dependent kinase 2/cyclin A (Homo sapiens) (UniProt P24941+P20248+P78396); test: Inhibition of CDK2/cyclin A at 10 uM; type: protein-complex assay
[22] = target: T2, Tyrosine-protein kinase JAK3 (Homo sapiens) (UniProt P52333); test: Inhibition of JAK3 at 10 uM
T2 sequence (whole entry): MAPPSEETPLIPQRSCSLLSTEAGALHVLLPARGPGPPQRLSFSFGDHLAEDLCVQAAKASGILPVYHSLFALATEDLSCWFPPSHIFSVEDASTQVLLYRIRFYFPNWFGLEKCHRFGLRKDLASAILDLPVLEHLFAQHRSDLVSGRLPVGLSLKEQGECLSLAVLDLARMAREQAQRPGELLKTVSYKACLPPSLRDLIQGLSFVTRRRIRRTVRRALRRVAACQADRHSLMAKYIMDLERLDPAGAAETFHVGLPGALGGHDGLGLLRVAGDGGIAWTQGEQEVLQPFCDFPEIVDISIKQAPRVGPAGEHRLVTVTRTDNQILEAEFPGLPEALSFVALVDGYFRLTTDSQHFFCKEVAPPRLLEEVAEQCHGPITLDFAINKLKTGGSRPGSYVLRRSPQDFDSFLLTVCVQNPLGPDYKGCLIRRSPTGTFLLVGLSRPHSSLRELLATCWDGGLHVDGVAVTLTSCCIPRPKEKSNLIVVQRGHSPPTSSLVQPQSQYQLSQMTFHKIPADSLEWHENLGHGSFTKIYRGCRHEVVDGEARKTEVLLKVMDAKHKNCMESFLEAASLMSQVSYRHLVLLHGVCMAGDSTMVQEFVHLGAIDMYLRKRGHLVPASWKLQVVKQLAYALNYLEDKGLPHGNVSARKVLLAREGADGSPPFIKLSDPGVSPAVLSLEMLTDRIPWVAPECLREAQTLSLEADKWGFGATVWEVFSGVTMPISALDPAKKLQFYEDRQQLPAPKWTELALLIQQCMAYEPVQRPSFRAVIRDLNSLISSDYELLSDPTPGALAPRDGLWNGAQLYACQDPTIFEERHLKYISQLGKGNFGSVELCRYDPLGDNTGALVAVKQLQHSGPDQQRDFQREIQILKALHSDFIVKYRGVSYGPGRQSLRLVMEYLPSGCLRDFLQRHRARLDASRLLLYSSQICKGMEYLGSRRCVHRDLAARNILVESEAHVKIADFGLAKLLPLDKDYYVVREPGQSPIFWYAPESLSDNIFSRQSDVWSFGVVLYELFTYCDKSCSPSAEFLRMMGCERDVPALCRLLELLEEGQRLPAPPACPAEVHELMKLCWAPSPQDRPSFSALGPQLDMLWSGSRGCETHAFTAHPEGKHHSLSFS

[23] = target: Serine/threonine-protein kinase PLK3 (Homo sapiens) (UniProt Q9H4B4); test: Inhibition of PLK3 at 10 uM
Sequence of Serine/threonine-protein kinase PLK3 (Homo sapiens) (Q9H4B4 whole entry, looked up): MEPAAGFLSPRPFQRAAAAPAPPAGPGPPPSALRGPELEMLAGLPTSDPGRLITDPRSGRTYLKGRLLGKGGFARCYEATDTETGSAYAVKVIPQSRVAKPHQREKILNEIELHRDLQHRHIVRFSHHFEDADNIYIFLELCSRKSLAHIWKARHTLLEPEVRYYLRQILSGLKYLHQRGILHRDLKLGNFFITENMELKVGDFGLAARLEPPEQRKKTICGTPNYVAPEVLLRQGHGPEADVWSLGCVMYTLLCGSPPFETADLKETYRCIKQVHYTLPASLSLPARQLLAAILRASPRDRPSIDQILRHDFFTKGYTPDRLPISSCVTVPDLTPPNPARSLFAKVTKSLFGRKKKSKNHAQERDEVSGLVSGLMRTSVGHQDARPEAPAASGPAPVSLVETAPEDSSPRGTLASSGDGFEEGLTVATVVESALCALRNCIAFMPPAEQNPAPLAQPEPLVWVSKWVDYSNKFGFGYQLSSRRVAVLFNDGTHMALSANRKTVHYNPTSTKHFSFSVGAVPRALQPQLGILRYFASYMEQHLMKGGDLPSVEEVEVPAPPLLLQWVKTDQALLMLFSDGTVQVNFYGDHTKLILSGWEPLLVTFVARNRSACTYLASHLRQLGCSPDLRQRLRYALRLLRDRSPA

[24] = target: Hepatocyte growth factor receptor (Homo sapiens) (UniProt P08581); test: Inhibition of cMET at 10 uM
Sequence of Hepatocyte growth factor receptor (Homo sapiens) (P08581 whole entry): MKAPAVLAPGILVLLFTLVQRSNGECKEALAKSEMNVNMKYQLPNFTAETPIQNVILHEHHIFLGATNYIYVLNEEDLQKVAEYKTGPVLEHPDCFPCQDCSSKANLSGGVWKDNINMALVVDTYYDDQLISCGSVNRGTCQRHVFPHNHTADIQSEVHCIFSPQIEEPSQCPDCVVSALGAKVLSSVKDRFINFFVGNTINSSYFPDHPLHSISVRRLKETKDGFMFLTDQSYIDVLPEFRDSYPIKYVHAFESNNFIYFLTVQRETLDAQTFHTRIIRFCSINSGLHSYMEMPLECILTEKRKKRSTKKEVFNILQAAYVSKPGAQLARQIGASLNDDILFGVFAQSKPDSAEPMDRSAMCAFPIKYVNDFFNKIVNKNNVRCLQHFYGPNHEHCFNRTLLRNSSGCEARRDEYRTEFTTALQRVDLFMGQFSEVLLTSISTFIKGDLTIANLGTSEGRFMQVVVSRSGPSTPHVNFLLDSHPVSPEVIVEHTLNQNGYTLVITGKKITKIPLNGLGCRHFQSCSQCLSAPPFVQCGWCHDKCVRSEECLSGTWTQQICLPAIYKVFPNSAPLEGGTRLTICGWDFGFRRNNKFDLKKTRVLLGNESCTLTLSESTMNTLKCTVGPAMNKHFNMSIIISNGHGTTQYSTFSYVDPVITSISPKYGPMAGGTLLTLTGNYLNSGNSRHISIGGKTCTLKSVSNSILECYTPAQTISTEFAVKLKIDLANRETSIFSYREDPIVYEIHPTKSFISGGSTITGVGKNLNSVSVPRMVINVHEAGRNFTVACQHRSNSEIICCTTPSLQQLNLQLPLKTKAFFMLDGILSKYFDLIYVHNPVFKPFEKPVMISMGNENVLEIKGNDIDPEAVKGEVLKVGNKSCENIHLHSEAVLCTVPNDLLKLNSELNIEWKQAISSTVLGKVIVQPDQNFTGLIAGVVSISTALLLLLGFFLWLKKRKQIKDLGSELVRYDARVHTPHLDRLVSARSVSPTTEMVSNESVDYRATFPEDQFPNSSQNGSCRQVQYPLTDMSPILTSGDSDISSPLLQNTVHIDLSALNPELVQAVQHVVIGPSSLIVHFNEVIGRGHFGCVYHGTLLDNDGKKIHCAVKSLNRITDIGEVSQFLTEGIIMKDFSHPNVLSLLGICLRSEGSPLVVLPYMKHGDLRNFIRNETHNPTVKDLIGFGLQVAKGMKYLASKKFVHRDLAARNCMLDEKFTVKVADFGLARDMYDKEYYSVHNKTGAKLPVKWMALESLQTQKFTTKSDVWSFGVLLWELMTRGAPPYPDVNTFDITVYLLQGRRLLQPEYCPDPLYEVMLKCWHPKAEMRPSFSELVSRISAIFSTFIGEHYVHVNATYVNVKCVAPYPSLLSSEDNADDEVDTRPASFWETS

[25] = target: 3-phosphoinositide-dependent protein kinase 1 (Homo sapiens) (UniProt O15530); test: Inhibition of PDK1 at 10 uM
[26] = target: Tyrosine-protein kinase ABL1 (Homo sapiens) (UniProt P00519); test: Inhibition of ABL1 at 10 uM
[27] = target: T1, Dual specificity mitogen-activated protein kinase kinase 1; test: Inhibition of MEK1-mediated ERK1 phosphorylation using IPTTPITTYFFFK-5FAM-COOH as substrate by fluorescent polarization assay
[28] = Oral bioavailability in rat at 5 mg/kg; type: ADME, organism-based; settings: in vivo
[29] = target: Protein kinase C alpha type (Homo sapiens) (UniProt P17252); test: Inhibition of PKCalpha at 10 uM
[30] = target: T1, Dual specificity mitogen-activated protein kinase kinase 1; test: Inhibition of MEK1-mediated Erk1/2 phosphorylation in human HT-29 cells at 3 mg/kg plasma concentration measured after 4 hrs by in vivo pharmacodynamic model; type: organism-based; parameters: dose 3 mg/kg; procedure, shortened: as §1
[31] = system: HL-60; test: Antitumor activity against human HL60 cells xenograft model assessed as inhibition of tumor regression at 10 mg/kg, po; type: functional, organism-based; parameters: dose 10 mg/kg
Procedure, shortened: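 HL-60 (NRAS) xenograft; compound given orally once daily at maximum tolerated dose over days 12–25 after tumor implant; tumor response followed versus control, complete regressions counted per group.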

SMILES | Vd [1] | pEC50 [2] | inhibition [3] | inhibition [4] | inhibition (INH) [5] | inhibition [6] | half-life [8] | inhibition [9] | clearance [10] | pEC50 [11] | inhibition [12] | inhibition [13] | half-life [14] | AUC/dose [15] | inhibition [16] | inhibition [17] | inhibition [18] | inhibition [19] | inhibition [20] | inhibition [21] | further results
C#Cc1ccc(Nc2c(C(=O)NOCCO)c3c(n2C)C(=O)CCC3)c(F)c1 | 0.596 L/kg | 7.82 | inactive | inactive | Not Active | inactive | 38 min | inactive | 5.9 mL/min/kg | 8.00 | inactive | inactive | 34 min | 1670 ng·h/mL/mg/kg | inactive | inactive | inactive | inactive | inactive | inactive | inhibition [7]: Active; inhibition [22]: inactive; inhibition [23]: inactive; inhibition [24]: inactive; inhibition [25]: inactive; inhibition [26]: inactive; pIC50 [27]: 7.49; bioavailability [28]: 61%; inhibition [29]: inactive
Cc1c(Nc2ccc(I)cc2F)c(C(=O)NOCCO)c2n(c1=O)CCC2 | 0.971 L/kg | 8.70 | inactive | inactive | Not Active | inactive | 40 min | inactive | 21.4 mL/min/kg | 9.00 | inactive | inactive | 99 min | 204 ng·h/mL/mg/kg | inactive | inactive | inactive | inactive | inactive | inactive | inhibition [30]: Active; inhibition [31]: Active; inhibition [22]: inactive; inhibition [23]: inactive; inhibition [24]: inactive; inhibition [25]: inactive; inhibition [26]: inactive; pIC50 [27]: 7.42; bioavailability [28]: 29%; inhibition [29]: inactive
Cn1c(Nc2ccc(I)cc2F)c(C(=O)NOC[C@H](O)CO)c2c1C(=O)CCC2 | 1.16 L/kg | 8.52 | inactive | inactive | Not Active | inactive | 26 min | inactive | 23.7 mL/min/kg | 8.60 | inactive | inactive | 36 min | 88 ng·h/mL/mg/kg | inactive | inactive | inactive | inactive | inactive | inactive | inhibition [22]: inactive; inhibition [23]: inactive; inhibition [24]: inactive; inhibition [25]: inactive; inhibition [26]: inactive; pIC50 [27]: 7.70; bioavailability [28]: 12%; inhibition [29]: inactive
